# Measured values from ChEMBL document CHEMBL6153131, “Rational Design and Optimization of a Potent IDO1 Proteolysis Targeting Chimera (PROTAC)” (J Med Chem, 2025).
# Active and inactive are the calls of the source. The calls are words filed in the database; no cut-off is given here.
# What was measured:
# [1] = molecular target: T1, Protein cereblon/Indoleamine 2,3-dioxygenase 1 (Homo sapiens, UniProt P14902+Q96SW2); assay: PROTAC activity at CRBN/N-terminal HiBiT-tagged IDO1 (unknown origin) transfected in human U87 cells assessed as induction of IDO1 degradation by measuring maximum efficacy pretreated with IFN-gamma for 24 hrs followed by compound addition and measured after 24 hrs by Nano-Glo HiBiT assay relative to control; format: cell-based
# Summary of the method: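 U87 cells carrying HiBiT knocked in by CRISPR/Cas9 at the IDO1 N-terminus, treated for 24 h. Degradation read as loss of luminescence. DC50 fitted from the lowest concentration up to maximal degradation, excluding hook-effect points; triplicate mean ± SD.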
# Target sequence in this assay (P14902 whole entry, looked up): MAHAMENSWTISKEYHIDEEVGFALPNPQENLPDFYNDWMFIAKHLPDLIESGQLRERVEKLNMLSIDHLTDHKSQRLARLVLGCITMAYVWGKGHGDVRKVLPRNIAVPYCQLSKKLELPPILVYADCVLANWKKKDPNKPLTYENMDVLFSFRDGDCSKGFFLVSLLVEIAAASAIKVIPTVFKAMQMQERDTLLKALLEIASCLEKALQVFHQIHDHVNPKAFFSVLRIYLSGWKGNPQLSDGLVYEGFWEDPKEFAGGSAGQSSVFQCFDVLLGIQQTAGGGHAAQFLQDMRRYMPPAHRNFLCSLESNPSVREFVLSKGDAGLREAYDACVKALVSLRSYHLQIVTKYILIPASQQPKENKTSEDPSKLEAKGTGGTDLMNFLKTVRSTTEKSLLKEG
# Target sequence in this assay (Q96SW2 whole entry, looked up): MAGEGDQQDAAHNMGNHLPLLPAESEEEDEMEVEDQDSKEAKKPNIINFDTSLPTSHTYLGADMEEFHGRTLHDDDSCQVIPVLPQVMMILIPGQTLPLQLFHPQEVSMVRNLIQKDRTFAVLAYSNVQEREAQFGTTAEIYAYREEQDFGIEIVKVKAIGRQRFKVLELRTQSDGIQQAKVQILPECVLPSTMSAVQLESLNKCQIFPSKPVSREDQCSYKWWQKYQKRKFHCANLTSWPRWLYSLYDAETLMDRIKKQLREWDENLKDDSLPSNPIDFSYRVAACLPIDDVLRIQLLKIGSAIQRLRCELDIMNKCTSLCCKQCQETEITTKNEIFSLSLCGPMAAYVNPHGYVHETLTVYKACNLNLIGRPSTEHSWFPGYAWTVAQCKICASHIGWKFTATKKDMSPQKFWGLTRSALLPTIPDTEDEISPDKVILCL
# [2] = molecular target: T1, Protein cereblon/Indoleamine 2,3-dioxygenase 1; assay: PROTAC activity at CRBN/IDO1 in human U87 cells assessed as induction of IDO1 degradation by measuring remaining activity at 0.1 uM pretreated with IFN-gamma for 24 hrs followed by compound addition and measured after 24 hrs by Western blotting analysis (reference value: 100%); format: cell-based
# Summary of the method: (§1)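 U87 cells given an extended dose range of PROTAC for 24 h, then Western blot for IDO1. IFNγ-induced IDO1 levels normalised to untreated samples. n = 3 independent experiments; mean ± SEM.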
# Target sequence in this assay (P14902 whole entry, looked up): as the sequence (P14902 whole entry, looked up) above
# Target sequence in this assay (Q96SW2 whole entry, looked up): as the sequence (Q96SW2 whole entry, looked up) above
# [3] = molecular target: T1, Protein cereblon/Indoleamine 2,3-dioxygenase 1; assay: PROTAC activity at CRBN/IDO1 in human U87 cells assessed as induction of IDO1 degradation by measuring remaining activity at 3 uM pretreated with IFN-gamma for 24 hrs followed by compound addition and measured after 24 hrs by Western blotting analysis (reference value: 100%); format: cell-based; summary of the method: as §1
# Target sequence in this assay (P14902 whole entry, looked up): as the sequence (P14902 whole entry, looked up) above
# Target sequence in this assay (Q96SW2 whole entry, looked up): as the sequence (Q96SW2 whole entry, looked up) above
# [4] = molecular target: T1, Protein cereblon/Indoleamine 2,3-dioxygenase 1; assay: PROTAC activity at CRBN/IDO1 in human U87 cells assessed as induction of IDO1 degradation by measuring maximum efficacy at 100 nM pretreated with IFN-gamma for 24 hrs followed by compound addition and measured after 24 hrs by Western blotting analysis relative to control; format: cell-based
# Summary of the method: (§2)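 IDO1 in U87 cells induced with 50 ng/mL human IFN-γ, then compound given across an extended dose range for 24 h. IDO1 and GAPDH read by Western blot; IDO1 levels normalized to untreated; DC50 from n = 3 independent experiments.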
# Target sequence in this assay (P14902 whole entry, looked up): as the sequence (P14902 whole entry, looked up) above
# Target sequence in this assay (Q96SW2 whole entry, looked up): as the sequence (Q96SW2 whole entry, looked up) above
# [5] = molecular target: T1, Protein cereblon/Indoleamine 2,3-dioxygenase 1; assay: PROTAC activity at CRBN/IDO1 in human GBM43 cell assessed as induction of IDO1 degradation at 0.01 uM pretreated with IFN-gamma for 24 hrs followed by compound addition and measured after 24 hrs by Western blotting analysis (reference value: 100%); format: cell-based
# Summary of the method: (§3)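 GBM43 patient-derived cells given an extended dose range of PROTAC for 24 h. Protein analysed by Western blot for IDO1, and IFNγ-induced IDO1 normalised to untreated samples. n = 3 independent experiments; data as mean ± SEM.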
# Target sequence in this assay (P14902 whole entry, looked up): as the sequence (P14902 whole entry, looked up) above
# Target sequence in this assay (Q96SW2 whole entry, looked up): as the sequence (Q96SW2 whole entry, looked up) above
# [6] = molecular target: T1, Protein cereblon/Indoleamine 2,3-dioxygenase 1; assay: PROTAC activity at CRBN/IDO1 in human GBM43 cell assessed as induction of IDO1 degradation at 0.03 uM pretreated with IFN-gamma for 24 hrs followed by compound addition and measured after 24 hrs by Western blotting analysis (reference value: 100%); format: cell-based; summary of the method: as §3
# Target sequence in this assay (P14902 whole entry, looked up): as the sequence (P14902 whole entry, looked up) above
# Target sequence in this assay (Q96SW2 whole entry, looked up): as the sequence (Q96SW2 whole entry, looked up) above
# [7] = molecular target: T1, Protein cereblon/Indoleamine 2,3-dioxygenase 1; assay: PROTAC activity at CRBN/IDO1 in human GBM43 cell assessed as induction of IDO1 degradation at 1 uM pretreated with IFN-gamma for 24 hrs followed by compound addition and measured after 24 hrs by Western blotting analysis (reference value: 100%); format: cell-based; summary of the method: as §3
# [8] = molecular target: T1, Protein cereblon/Indoleamine 2,3-dioxygenase 1; assay: PROTAC activity at CRBN/IDO1 in human GBM43 cell assessed as induction of IDO1 degradation at 3 uM pretreated with IFN-gamma for 24 hrs followed by compound addition and measured after 24 hrs by Western blotting analysis (reference value: 100%); format: cell-based; summary of the method: as §3
# [9] = molecular target: T1, Protein cereblon/Indoleamine 2,3-dioxygenase 1; assay: PROTAC activity at CRBN/IDO1 in human U87 cells assessed as induction of IDO1 degradation at 100 nM pretreated with IFN-gamma for 24 hrs followed by compound addition and measured after 24 hrs in presence of NU223618 by Western blotting analysis; format: cell-based
# [10] = molecular target: T1, Protein cereblon/Indoleamine 2,3-dioxygenase 1; assay: PROTAC activity at CRBN/IDO1 in human U87 cells assessed as induction of IDO1 degradation at 100 nM at 1 uM pretreated with IFN-gamma for 24 hrs followed by compound addition and measured after 24 hrs in presence of pomalidomide by Western blotting analysis; format: cell-based
# [11] = molecular target: T1, Protein cereblon/Indoleamine 2,3-dioxygenase 1; assay: PROTAC activity at CRBN/IDO1 in human U87 cells assessed as induction of IDO1 degradation at 100 nM at 0.5 uM pretreated with IFN-gamma for 24 hrs followed by compound addition and measured after 24 hrs in presence of MLN4924 by Western blotting analysis; format: cell-based
# [12] = molecular target: T1, Protein cereblon/Indoleamine 2,3-dioxygenase 1; assay: PROTAC activity at CRBN/IDO1 in human PDX-6 cells assessed as induction of IDO1 degradation pretreated with IFN-gamma for 24 hrs followed by compound addition and measured after 24 hrs by Western blotting analysis; format: cell-based; details: dose 50-100 nM
# Summary of the method: (§4)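 Cells had IDO1 induced with IFNγ, then were treated at the indicated concentrations for 24 h. Lines: PDX-6 and PDX-38 adult GBM PDX cells, U87 overexpressing GFP-fused IDO1, PC-3, KNS42, MDA-MB-231, SW-1990 and SKOV-3. Lysates probed for IDO1 and GAPDH by Western blot; representative of 3 separate replicates.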
# [13] = molecular target: T1, Protein cereblon/Indoleamine 2,3-dioxygenase 1; assay: PROTAC activity at CRBN/IDO1 in human PDX-38 cells assessed as induction of IDO1 degradation pretreated with IFN-gamma for 24 hrs followed by compound addition and measured after 24 hrs by Western blotting analysis; format: cell-based; details: dose 50-100 nM; summary of the method: as §4
# [14] = molecular target: T1, Protein cereblon/Indoleamine 2,3-dioxygenase 1; assay: PROTAC activity at CRBN/IDO1 in human PC-3 cells assessed as induction of IDO1 degradation pretreated with IFN-gamma for 24 hrs followed by compound addition and measured after 24 hrs by Western blotting analysis; format: cell-based; details: dose 50-100 nM; summary of the method: as §4
# [15] = molecular target: T1, Protein cereblon/Indoleamine 2,3-dioxygenase 1; assay: PROTAC activity at CRBN/IDO1 in human KNS-42 cells assessed as induction of IDO1 degradation pretreated with IFN-gamma for 24 hrs followed by compound addition and measured after 24 hrs by Western blotting analysis; format: cell-based; details: dose 50-100 nM; summary of the method: as §4
# [16] = molecular target: T1, Protein cereblon/Indoleamine 2,3-dioxygenase 1; assay: PROTAC activity at CRBN/IDO1 in human SW1990 cells assessed as induction of IDO1 degradation pretreated with IFN-gamma for 24 hrs followed by compound addition and measured after 24 hrs by Western blotting analysis; format: cell-based; details: dose 50-100 nM; summary of the method: as §4
# [17] = molecular target: T1, Protein cereblon/Indoleamine 2,3-dioxygenase 1; assay: PROTAC activity at CRBN/IDO1 in human SK-OV-3 cells assessed as induction of IDO1 degradation pretreated with IFN-gamma for 24 hrs followed by compound addition and measured after 24 hrs by Western blotting analysis; format: cell-based; details: dose 50-100 nM; summary of the method: as §4
# PDX-38 = assay: Inhibition of kynurenine production in human PDX-38 cells pretreated with IFN-gamma for 24 hrs followed by compound addition and measured after 24 hrs by Ehrlich's reagent based analysis; format: functional, cell-based; details: dose 50-100 nM
# U-87MG ATCC = assay: Inhibition of kynurenine production in human U87 cells overexpressing GFP-fused IDO1 cells pretreated with IFN-gamma for 24 hrs followed by compound addition and measured after 24 hrs by Ehrlich's reagent based analysis; format: functional, cell-based; details: dose 50-100 nM
# Kelly [18] = assay: Downregulation of ADO protein level in human Kelly cells at 1 uM incubated for 24 hrs by proteomics analysis; format: functional, cell-based
# Kelly [19] = assay: Downregulation of CDK8 protein level in human Kelly cells at 1 uM incubated for 24 hrs by proteomics analysis; format: functional, cell-based
# Kelly [20] = assay: Downregulation of SALL4 protein level in human Kelly cells at 1 uM incubated for 24 hrs by proteomics analysis; format: functional, cell-based
# [21] = molecular target: T1, Protein cereblon/Indoleamine 2,3-dioxygenase 1; assay: PROTAC activity at CRBN/IDO1 in human U87 cell assessed as induction of IDO1 degradation pretreated with IFN-gamma for 24 hrs followed by compound addition and measured after 24 hrs by Western blot analysis; format: cell-based; summary of the method: as §2
# Target sequence in this assay (P14902 whole entry): as the sequence (P14902 whole entry, looked up) above
# Target sequence in this assay (Q96SW2 whole entry): as the sequence (Q96SW2 whole entry, looked up) above
smiles,measurement,setting,value
C[C@@H](C(=O)Nc1cccc(OC2CCN(C(=O)CN3CCC(N4CCN(c5ccc6c(c5)C(=O)N(C5CCC(=O)NC5=O)C6=O)CC4)CC3)CC2)c1)[C@H]1CC[C@@H](c2ccnc3ccc(F)cc32)CC1 (stereo partly drawn),Emax,[1],63%
same,Activity,[2],12%
same,Activity,[3],55%
same,Emax,[4],88%
same,Activity,[5],61%
same,Activity,[6],34%
same,Activity,[7],47%
same,Activity,[8],77%
same,Activity,[9],inactive
same,Activity,[10],inactive
same,Activity,[11],inactive
same,Activity,[12],Dose-dependent-effect
same,Activity,[13],Dose-dependent-effect
same,Activity,[14],Dose-dependent-effect
same,Activity,[15],Dose-dependent-effect
same,Activity,[16],Dose-dependent-effect
same,Activity,[17],Dose-dependent-effect
same,inhibition,PDX-38,Dose-dependent-effect
same,inhibition,U-87MG ATCC,Dose-dependent-effect
same,Activity,Kelly [18],Active
same,Activity,Kelly [19],Active
same,Activity,Kelly [20],Active
same,DC50,[21],7.1 nM
